Calls of active or inactive are those of the source.
Experiments:
[1] = test system: Mus musculus; assay: Anticonvulsant activity in mouse assessed as protection against maximal electroshock-induced hindlimb tonic extensor component of seizure at 300 mg/kg, ip after 30 mins by MES test; format: functional, organism-based; parameters: dose 300 mg/kg
Summary of the method: (§1)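 Mice were dosed ip at 30, 100 or 300 mg/kg in 0.9% NaCl or 30% PEG 400 (0.01 ml/g), with four animals per dose. One mouse per dose got MES at 30 min and another at 4 h. Stimulus: 60-Hz AC, 50 mA, 0.2 s, corneal electrodes. Protection was abolition of hindlimb tonic extension; the lowest active dose was scored.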

[2] = test system: Mus musculus; assay: Anticonvulsant activity in mouse assessed as protection against maximal electroshock-induced hindlimb tonic extensor component of seizure at 300 mg/kg, ip after 4 hrs by MES test; format: functional, organism-based; parameters: dose 300 mg/kg; summary of the method: as §1
[3] = test system: Mus musculus; assay: Anticonvulsant activity in mouse assessed as protection against metrazole-induced seizures at 300 mg/kg, ip after 30 mins by subcutaneous pentylenetetrazole seizure threshold test; format: functional, organism-based; parameters: dose 300 mg/kg
Summary of the method: (§2)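 Screen in mice given 30, 100 or 300 mg/kg ip in 0.9% NaCl or 30% PEG 400 (0.01 ml/g), four animals per dose. Subcutaneous metrazole challenge was given to one mouse per dose at 30 min and to another at 4 h. Activity was scored as the lowest active dose.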

[4] = test system: Mus musculus; assay: Anticonvulsant activity in mouse assessed as protection against metrazole-induced seizures at 300 mg/kg, ip after 4 hrs by subcutaneous pentylenetetrazole seizure threshold test; format: functional, organism-based; parameters: dose 300 mg/kg; summary of the method: as §2
[5] = test system: Mus musculus; assay: Anticonvulsant activity in mouse assessed as protection against metrazole-induced seizures at 30 mg/kg, ip after 30 mins by subcutaneous pentylenetetrazole seizure threshold test; format: functional, organism-based; parameters: dose 30 mg/kg; summary of the method: as §2
[6] = test system: Mus musculus; assay: Anticonvulsant activity in mouse assessed as protection against metrazole-induced seizures at 100 mg/kg, ip after 4 hrs by subcutaneous pentylenetetrazole seizure threshold test; format: functional, organism-based; parameters: dose 100 mg/kg; summary of the method: as §2
[7] = test system: Mus musculus; assay: Neurotoxicity in ip dosed mouse assessed as CNS depression; format: toxicity, organism-based, Central nervous system; details: in vivo
[8] = test system: Mus musculus; assay: Anticonvulsant activity in mouse assessed as protection against maximal electroshock-induced hindlimb tonic extensor component of seizure at 30 mg/kg, ip after 4 hrs by MES test; format: functional, organism-based; parameters: dose 30 mg/kg; summary of the method: as §1
[9] = test system: Mus musculus; assay: Anticonvulsant activity in mouse assessed as protection against metrazole-induced seizures at 30 mg/kg, ip after 4 hrs by subcutaneous pentylenetetrazole seizure threshold test; format: functional, organism-based; parameters: dose 30 mg/kg; summary of the method: as §2
[10] = test system: Mus musculus; assay: Anticonvulsant activity against metrazole-induced seizures in ip dosed mouse assessed as duration of action by subcutaneous pentylenetetrazole seizure threshold test; format: functional; summary of the method: as §2
[11] = test system: Mus musculus; assay: Anticonvulsant activity in ip dosed mouse assessed as protection against maximal electroshock-induced hindlimb tonic extensor component of seizure by MES test; format: functional
Summary of the method: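 Mice dosed ip at 30, 100 and 300 mg/kg, compound in 0.9% NaCl or 30% PEG 400 (0.01 ml/g); four animals per dose, one tested at 30 min and one at 4 h. Seizure induced by 60-Hz corneal current, 50 mA, 0.2 s; protection = abolition of hindlimb tonic extension. ED50 with confidence limits by Litchfield–Wilcoxon.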

[12] = test system: Mus musculus; assay: Anticonvulsant activity in ip dosed mouse assessed as protection against metrazole-induced seizures by subcutaneous pentylenetetrazole seizure threshold test; format: functional
Summary of the method: (§3)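 Against subcutaneous metrazole in ip-dosed mice (0.9% NaCl or 30% PEG 400 vehicle), ED50 was taken at 30 min or at the time of peak effect (0.5 h or 2 h, as the line states). ED50 and confidence limits were derived by Litchfield–Wilcoxon.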

[13] = Neurotoxicity in ip dosed mouse by rotarod test; format: toxicity, organism-based; details: in vivo
[14] = test system: Mus musculus; assay: Anticonvulsant activity in mouse assessed as protection against maximal electroshock-induced hindlimb tonic extensor component of seizure at 100 mg/kg, ip after 30 mins by MES test; format: functional, organism-based; parameters: dose 100 mg/kg; summary of the method: as §1
[15] = test system: Mus musculus; assay: Anticonvulsant activity in mouse assessed as protection against maximal electroshock-induced hindlimb tonic extensor component of seizure at 100 mg/kg, ip after 4 hrs by MES test; format: functional, organism-based; parameters: dose 100 mg/kg; summary of the method: as §1
[16] = test system: Mus musculus; assay: Anticonvulsant activity in ip dosed mouse assessed as protection against maximal electroshock-induced hindlimb tonic extensor component of seizure after 2 hrs by MES test; format: functional
Summary of the method: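 MES ED50 in ip-dosed mice (0.9% NaCl or 30% PEG 400 vehicle) was read at the time of peak effect (2 h). Stimulus: 60-Hz AC, 50 mA, 0.2 s via corneal electrodes, with abolition of hindlimb tonic extension as the end point. ED50 and confidence limits were derived by Litchfield–Wilcoxon.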

[17] = test system: Mus musculus; assay: Anticonvulsant activity in ip dosed mouse assessed as protection against metrazole-induced seizures after 2 hrs by subcutaneous pentylenetetrazole seizure threshold test; format: functional; summary of the method: as §3
[18] = test system: Mus musculus; assay: Anticonvulsant activity against maximal electroshock-induced hindlimb tonic extensor component of seizure in ip dosed mouse assessed as duration of action by MES test; format: functional; summary of the method: as §1
[19] = test system: Mus musculus; assay: Anticonvulsant activity in ip dosed mouse assessed as protection against metrazole-induced seizures after 0.5 hrs by subcutaneous pentylenetetrazole seizure threshold test; format: functional; summary of the method: as §3

Compound | Activity [1] | Activity [2] | Activity [3] | Activity [4] | Activity [5] | other results
CN1C(=O)CC(C(=O)c2ccc(NC(=O)CBr)cc2)(c2ccccc2)C1=O (stereo not given) | inactive | inactive | inactive | inactive | – | –
CN1C(=O)CC(C(=O)c2ccc(N3C(=O)C=CC3=O)cc2)(c2ccccc2)C1=O (stereo not given) | inactive | inactive | inactive | inactive | – | –
CN1C(=O)CC(c2ccc(NC(=O)/C=C\C(=O)O)cc2)C1=O (stereo not given) | inactive | inactive | inactive | inactive | – | –
CN1C(=O)CC(C(=O)CBr)(c2ccccc2)C1=O (stereo not given) | inactive | inactive | – | inactive | Active | –
CN1C(=O)CC(CCCN2C(=O)C=CC2=O)(c2ccccc2)C1=O (stereo not given) | inactive | inactive | inactive | – | – | Activity [6]: Active; Activity [7]: Toxic
CN1C(=O)CC(CCN2C(=O)C=CC2=O)(c2ccccc2)C1=O (stereo not given) | inactive | – | – | – | Active | Activity [8]: Active; Activity [9]: Active; Activity [7]: Toxic; Time [10]: 3.5 h
CN1C(=O)CC(CCCNC(=O)/C=C\C(=O)O)(c2ccccc2)C1=O (stereo not given) | inactive | inactive | inactive | inactive | – | –
CCC1(C)CC(=O)NC1=O (stereo not given) [ETHOSUXIMIDE] | inactive | inactive | Active | inactive | – | ED50 [11]: > 1000 mg/kg; ED50 [12]: 130 mg/kg
CN1C(=O)CC(C(=O)c2ccc(NC(=O)/C=C\C(=O)O)cc2)(c2ccccc2)C1=O (stereo not given) | inactive | inactive | inactive | inactive | – | –
CN1C(=O)CC(C)(c2ccccc2)C1=O (stereo not given) [METHSUXIMIDE] | Active | Active | – | inactive | Active | ED50 [11]: 76 mg/kg; ED50 [12]: 35 mg/kg; TD50 [13]: 188 mg/kg
CN1C(=O)CC(c2ccc(NC(=O)CCl)cc2)C1=O (stereo not given) | inactive | inactive | inactive | inactive | – | –
CN1C(=O)CC(c2ccc(N3C(=O)C=CC3=O)cc2)C1=O (stereo not given) | inactive | inactive | – | inactive | Active | Activity [7]: Toxic
CN1C(=O)CC(CCNC(=O)CCl)(c2ccccc2)C1=O (stereo not given) | inactive | inactive | inactive | inactive | – | –
CN1C(=O)CC(CCNC(=O)/C=C\C(=O)O)(c2ccccc2)C1=O (stereo not given) | inactive | inactive | inactive | inactive | – | –
CN1C(=O)CC(c2ccccc2)C1=O (stereo not given) [PHENSUXIMIDE] | – | Active | – | – | Active | Activity [14]: Active; Activity [9]: Active; ED50 [12]: 50 mg/kg; TD50 [13]: 232 mg/kg
CN1C(=O)CC(c2ccc(NC(=O)CI)cc2)C1=O (stereo not given) | inactive | – | – | inactive | Active | Activity [15]: Active; Activity [7]: Toxic
CN1C(=O)CC(C(=O)CCl)(c2ccccc2)C1=O (stereo not given) | Active | Active | – | inactive | Active | ED50 [16]: 225 mg/kg; ED50 [17]: 100 mg/kg; Time [18]: 3.5 h
CN1C(=O)CC(CCCNC(=O)CCl)(c2ccccc2)C1=O (stereo not given) | inactive | inactive | inactive | inactive | – | –
CN1C(=O)CC(c2ccc(NC(=O)CBr)cc2)C1=O (stereo not given) | inactive | inactive | – | – | Active | Activity [9]: Active; ED50 [19]: 35 mg/kg; TD50 [13]: 54 mg/kg; Activity [7]: Toxic; Time [10]: 3.5 h

Reference: ChEMBL document CHEMBL3244302, “Potential long-acting anticonvulsants. 1; Synthesis and activity of succinimides containing an alkylating group at the 2 position” (J Med Chem, 1977)
